Laboratory results as given in ChEMBL document CHEMBL4251599, “Synthesis and biological evaluation of coumarin derivatives containing imidazole skeleton as potential antibacterial agents” (Eur J Med Chem, 2018).
Converted amounts (≈) assume the structure as drawn.

What was measured:
Assay type in all cases: functional
Escherichia coli [1] = assay: Bactericidal activity against Escherichia coli ATCC 35150 incubated for 24 hrs followed by re-plating on nutrient agar and measured after overnight incubation by two fold serial dilution method; settings: ATCC 35150, 24 h
Outline: (§1)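 After the MIC read, 100 µl from every tube without visible growth was spread on nutrient agar lacking compound. Plates were incubated overnight at 28 ± 1 °C. MBC was taken as the lowest concentration killing >99.9% of the initial population, seen as no growth on agar.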

Staphylococcus aureus [2] = assay: Bactericidal activity against Staphylococcus aureus ATCC 29213 incubated for 24 hrs followed by re-plating on nutrient agar and measured after overnight incubation by two fold serial dilution method; settings: ATCC 29213, 24 h; outline: as §1
Streptococcus agalactiae [3] = assay: Antibacterial activity against Streptococcus agalactiae WB1445 after 24 hrs by two fold serial dilution method; settings: WB1445, 24 h
Outline: (§2)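 Broth two-fold serial dilution per CLSI, in nutrient broth. Inoculum from 24 h cultures at 28 ± 1 °C, adjusted in saline to 1×10^7-2×10^7 cfu/mL, then diluted to 1×10^5-2×10^5 cfu/mL. Test range 256 down to 0.50 µM and lower. Tubes held 24 h at 28 ± 1 °C. MIC read visually. Enrofloxacin and norfloxacin served as standards.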

Streptococcus agalactiae [4] = assay: Bactericidal activity against Streptococcus agalactiae WB1445 incubated for 24 hrs followed by re-plating on nutrient agar and measured after overnight incubation by two fold serial dilution method; settings: WB1445, 24 h; outline: as §1
Flavobacterium columnare [5] = assay: Antibacterial activity against Flavobacterium columnare FC-G1 after 24 hrs by two fold serial dilution method; settings: FC-G1, 24 h; outline: as §2
Escherichia coli [6] = assay: Antibacterial activity against Escherichia coli ATCC 35150 after 24 hrs by two fold serial dilution method; settings: ATCC 35150, 24 h; outline: as §2
Staphylococcus aureus [7] = assay: Antibacterial activity against Staphylococcus aureus ATCC 29213 after 24 hrs by two fold serial dilution method; settings: ATCC 29213, 24 h; outline: as §2
Flavobacterium columnare [8] = assay: Bactericidal activity against Flavobacterium columnare FC-G1 incubated for 24 hrs followed by re-plating on nutrient agar and measured after overnight incubation by two fold serial dilution method; settings: FC-G1, 24 h; outline: as §1

SMILES	MIC (Streptococcus agalactiae [3])	MIC (Flavobacterium columnare [5])	MIC (Escherichia coli [6])	MIC (Staphylococcus aureus [7])	MBC (Escherichia coli [1])	MBC (Staphylococcus aureus [2])	MBC (Streptococcus agalactiae [4])	MBC (Flavobacterium columnare [8])
O=c1ccc2ccc(OCCn3ccnc3)cc2o1	> 256 µM	> 256 µM	128 µM (≈ 32.8 µg/mL)	> 256 µM	256 µM (≈ 65.6 µg/mL)	> 256 µM	> 256 µM	> 256 µM
Cc1cc(=O)oc2cc(OCCCCCCCCn3ccnc3C)ccc12	16 µM (≈ 5.9 µg/mL)	4 µM (≈ 1.47 µg/mL)	> 256 µM	64 µM (≈ 23.6 µg/mL)	> 256 µM	256 µM (≈ 94.3 µg/mL)	16 µM (≈ 5.9 µg/mL)	8 µM (≈ 2.95 µg/mL)
O=c1ccc2ccc(OCCBr)cc2o1	> 256 µM	> 256 µM	> 256 µM	> 256 µM	> 256 µM	> 256 µM	> 256 µM	> 256 µM
Cc1cn(CCOc2ccc3ccc(=O)oc3c2)cn1	> 256 µM	> 256 µM	16 µM (≈ 4.32 µg/mL)	> 256 µM	64 µM (≈ 17.3 µg/mL)	> 256 µM	> 256 µM	> 256 µM
Cc1nccn1CCOc1ccc2ccc(=O)oc2c1	> 256 µM	> 256 µM	64 µM (≈ 17.3 µg/mL)	> 256 µM	256 µM (≈ 69.2 µg/mL)	> 256 µM	> 256 µM	> 256 µM
Cc1cc(=O)oc2cc(OCCCCCCCCn3cnc4ccccc43)ccc12	32 µM (≈ 12.9 µg/mL)	16 µM (≈ 6.47 µg/mL)	> 256 µM	32 µM (≈ 12.9 µg/mL)	> 256 µM	256 µM (≈ 104 µg/mL)	64 µM (≈ 25.9 µg/mL)	64 µM (≈ 25.9 µg/mL)
Cc1cc(=O)oc2cc(OCCCCCCCCn3ccnc3)ccc12	8 µM (≈ 2.84 µg/mL)	4 µM (≈ 1.42 µg/mL)	> 256 µM	64 µM (≈ 22.7 µg/mL)	> 256 µM	256 µM (≈ 90.7 µg/mL)	16 µM (≈ 5.67 µg/mL)	16 µM (≈ 5.67 µg/mL)
O=c1ccc2ccc(OCCCCBr)cc2o1	> 256 µM	> 256 µM	> 256 µM	> 256 µM	> 256 µM	> 256 µM	> 256 µM	> 256 µM
O=c1ccc2ccc(OCCCCCCCCCCBr)cc2o1	> 256 µM	> 256 µM	> 256 µM	> 256 µM	> 256 µM	> 256 µM	> 256 µM	> 256 µM
Cc1cn(CCCCCCCCOc2ccc3c(C)cc(=O)oc3c2)cn1	8 µM (≈ 2.95 µg/mL)	8 µM (≈ 2.95 µg/mL)	> 256 µM	32 µM (≈ 11.8 µg/mL)	> 256 µM	256 µM (≈ 94.3 µg/mL)	32 µM (≈ 11.8 µg/mL)	16 µM (≈ 5.9 µg/mL)
Cc1cn(CCCCOc2ccc3ccc(=O)oc3c2)cn1	> 256 µM	> 256 µM	16 µM (≈ 4.77 µg/mL)	> 256 µM	32 µM (≈ 9.55 µg/mL)	> 256 µM	> 256 µM	> 256 µM
O=c1ccc2ccc(OCCCCCCCCN3CCCCC3)cc2o1	> 256 µM	> 256 µM	–	–	–	–	> 256 µM	> 256 µM
O=c1ccc2ccc(OCCCCn3ccnc3)cc2o1	> 256 µM	> 256 µM	128 µM (≈ 36.4 µg/mL)	64 µM (≈ 18.2 µg/mL)	256 µM (≈ 72.8 µg/mL)	256 µM (≈ 72.8 µg/mL)	> 256 µM	> 256 µM
Cc1cc(=O)oc2cc(OCCCCCCCCn3cncn3)ccc12	32 µM (≈ 11.4 µg/mL)	16 µM (≈ 5.69 µg/mL)	> 256 µM	32 µM (≈ 11.4 µg/mL)	> 256 µM	256 µM (≈ 91 µg/mL)	64 µM (≈ 22.7 µg/mL)	64 µM (≈ 22.7 µg/mL)
O=c1ccc2ccc(OCCCCCCCCN3CCNCC3)cc2o1	> 256 µM	> 256 µM	–	–	–	–	> 256 µM	> 256 µM
O=c1ccc2ccc(OCCCCCCCCBr)cc2o1	> 256 µM	> 256 µM	> 256 µM	> 256 µM	> 256 µM	> 256 µM	> 256 µM	> 256 µM
Cc1cc(=O)oc2cc(OCCCCCCCCBr)ccc12	> 256 µM	> 256 µM	> 256 µM	> 256 µM	> 256 µM	> 256 µM	> 256 µM	> 256 µM
O=c1ccc2ccc(OCCCCCCBr)cc2o1	> 256 µM	> 256 µM	> 256 µM	> 256 µM	> 256 µM	> 256 µM	> 256 µM	> 256 µM
NCCCCCCCCOc1ccc2ccc(=O)oc2c1	> 256 µM	> 256 µM	–	–	–	–	> 256 µM	> 256 µM
CCN1CCN(c2cc3c(cc2F)c(=O)c(C(=O)O)cn3C2CC2)CC1 [ENROFLOXACIN]	8 µM (≈ 2.88 µg/mL)	2 µM (≈ 0.719 µg/mL)	1 µM (≈ 0.359 µg/mL)	2 µM (≈ 0.719 µg/mL)	2 µM (≈ 0.719 µg/mL)	4 µM (≈ 1.44 µg/mL)	16 µM (≈ 5.75 µg/mL)	2 µM (≈ 0.719 µg/mL)
CCn1cc(C(=O)O)c(=O)c2cc(F)c(N3CCNCC3)cc21 [NORFLOXACIN]	64 µM (≈ 20.4 µg/mL)	32 µM (≈ 10.2 µg/mL)	1 µM (≈ 0.319 µg/mL)	32 µM (≈ 10.2 µg/mL)	2 µM (≈ 0.639 µg/mL)	64 µM (≈ 20.4 µg/mL)	128 µM (≈ 40.9 µg/mL)	128 µM (≈ 40.9 µg/mL)

Second part, led by results:

MIC (Streptococcus agalactiae [3])	MIC (Flavobacterium columnare [5])	MIC (Escherichia coli [6])	MIC (Staphylococcus aureus [7])	SMILES	MBC (Escherichia coli [1])	MBC (Staphylococcus aureus [2])	MBC (Streptococcus agalactiae [4])	MBC (Flavobacterium columnare [8])
> 256 µM	> 256 µM	> 256 µM	> 256 µM	O=c1ccc2ccc(OCCCCCCn3ccnc3-c3ccccc3)cc2o1	> 256 µM	> 256 µM	> 256 µM	> 256 µM
> 256 µM	> 256 µM	–	–	O=c1ccc2ccc(OCCCCCCCCn3cccn3)cc2o1	–	–	> 256 µM	> 256 µM
> 256 µM	> 256 µM	128 µM (≈ 42.5 µg/mL)	> 256 µM	O=c1ccc2ccc(OCCn3ccnc3-c3ccccc3)cc2o1	512 µM (≈ 170 µg/mL)	> 256 µM	> 256 µM	> 256 µM
> 256 µM	64 µM (≈ 20 µg/mL)	32 µM (≈ 10 µg/mL)	64 µM (≈ 20 µg/mL)	O=c1ccc2ccc(OCCCCCCn3ccnc3)cc2o1	64 µM (≈ 20 µg/mL)	64 µM (≈ 20 µg/mL)	> 256 µM	128 µM (≈ 40 µg/mL)
> 256 µM	> 256 µM	128 µM (≈ 39.2 µg/mL)	64 µM (≈ 19.6 µg/mL)	O=c1ccc2ccc(OCCn3cnc4ccccc43)cc2o1	256 µM (≈ 78.4 µg/mL)	256 µM (≈ 78.4 µg/mL)	> 256 µM	> 256 µM
32 µM (≈ 11.6 µg/mL)	32 µM (≈ 11.6 µg/mL)	> 256 µM	32 µM (≈ 11.6 µg/mL)	O=c1ccc2ccc(OCCCCCCn3cnc4ccccc43)cc2o1	> 256 µM	256 µM (≈ 92.8 µg/mL)	128 µM (≈ 46.4 µg/mL)	128 µM (≈ 46.4 µg/mL)
256 µM (≈ 100 µg/mL)	8 µM (≈ 3.12 µg/mL)	> 256 µM	32 µM (≈ 12.5 µg/mL)	O=c1ccc2ccc(OCCCCCCCCn3cnc4ccccc43)cc2o1	> 256 µM	128 µM (≈ 50 µg/mL)	512 µM (≈ 200 µg/mL)	32 µM (≈ 12.5 µg/mL)
> 256 µM	> 256 µM	32 µM (≈ 11.5 µg/mL)	> 256 µM	O=c1ccc2ccc(OCCCCn3ccnc3-c3ccccc3)cc2o1	128 µM (≈ 46.1 µg/mL)	> 256 µM	> 256 µM	> 256 µM
> 256 µM	> 256 µM	8 µM (≈ 2.68 µg/mL)	32 µM (≈ 10.7 µg/mL)	O=c1ccc2ccc(OCCCCn3cnc4ccccc43)cc2o1	64 µM (≈ 21.4 µg/mL)	256 µM (≈ 85.6 µg/mL)	> 256 µM	> 256 µM
> 256 µM	> 256 µM	> 256 µM	> 256 µM	O=c1ccc2ccc(OCCCCCCCCn3ccnc3-c3ccccc3)cc2o1	> 256 µM	> 256 µM	> 256 µM	> 256 µM
